Assay results: ChEMBL document CHEMBL3792298, “Design, synthesis and in vitro evaluation studies of sulfonyl-amino-acetamides as small molecule BACE-1 inhibitors” (Bioorg Med Chem, 2016)

Target: T1, Beta-secretase 1 (Homo sapiens, UniProt P56817)
Assay: Inhibition of human BACE1 expressed in recombinant baculovirus-infected insect cells using rhodamine conjugated APP-based EVNLDAEFK as substrate at 10 uM after 60 mins by FRET analysis
Procedure, shortened: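 Commercial BACE-1 FRET kit run per supplier protocol, with 3X BACE-1 enzyme (1U/ml) in 50mM sodium acetate buffer, pH 4.5. Compounds were made as 10mM DMSO stocks and diluted in buffer to a final 10µM. After 60 min incubation, fluorescence was read with excitation at 545 nm. Percent inhibition is given as mean ± S.D. of triplicate independent experiments.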

T1 sequence (P56817 whole entry): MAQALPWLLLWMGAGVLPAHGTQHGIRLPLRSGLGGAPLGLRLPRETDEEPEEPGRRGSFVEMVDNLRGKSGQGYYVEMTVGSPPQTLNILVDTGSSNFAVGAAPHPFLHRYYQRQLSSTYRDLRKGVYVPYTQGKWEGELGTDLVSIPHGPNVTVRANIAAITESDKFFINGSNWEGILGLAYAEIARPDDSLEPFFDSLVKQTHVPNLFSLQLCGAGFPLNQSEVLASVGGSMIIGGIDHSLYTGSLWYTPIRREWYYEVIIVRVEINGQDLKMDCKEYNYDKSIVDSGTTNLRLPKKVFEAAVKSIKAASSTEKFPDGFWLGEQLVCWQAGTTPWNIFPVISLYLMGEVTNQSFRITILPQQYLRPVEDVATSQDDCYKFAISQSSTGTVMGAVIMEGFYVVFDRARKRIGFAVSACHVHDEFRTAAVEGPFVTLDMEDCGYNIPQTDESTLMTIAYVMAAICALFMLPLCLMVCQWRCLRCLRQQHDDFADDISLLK

inhibition [%] | Compound
35.1 | COc1ccc(S(=O)(=O)NCC(=O)Nc2ccc(Cl)cc2)cc1
34.8 | O=C(CNS(=O)(=O)c1ccc(Cl)cc1)Nc1ccc(Cl)cc1
8.72 | O=C(CNS(=O)(=O)c1ccccc1)Nc1ccccc1
28.9 | CC(=O)Nc1ccc(S(=O)(=O)NCC(=O)Nc2ccccc2)cc1
4.83 | O=C(CNS(=O)(=O)c1ccccc1)Nc1cccc(Cl)c1
28.6 | COc1ccc(S(=O)(=O)NCC(=O)Nc2ccccc2)cc1
18.5 | O=C(CNS(=O)(=O)c1ccccc1[N+](=O)[O-])Nc1ccc(Cl)cc1
21.9 | Cc1ccc(S(=O)(=O)NCC(=O)Nc2ccccc2)cc1
5.09 | O=C(CNS(=O)(=O)c1ccccc1)Nc1ccc(Cl)cc1
25.3 | Cc1ccc(S(=O)(=O)NCC(=O)Nc2ccc(Cl)cc2)cc1
29.5 | O=C(CNS(=O)(=O)c1cccc([N+](=O)[O-])c1)Nc1ccc(Cl)cc1
9.89 | O=C(CNS(=O)(=O)c1ccc([N+](=O)[O-])cc1)Nc1ccc(Cl)cc1
22.8 | O=C(CNS(=O)(=O)c1ccc(Cl)cc1)Nc1ccccc1

Second part, the molecule before the results:

Compound | inhibition [%]
Cc1ccc(NC(=O)CNS(=O)(=O)c2ccccc2)c(C)c1 | 5.38
Cc1ccc(S(=O)(=O)NCC(=O)Nc2ccc(C)cc2C)cc1 | 35
CC(=O)Nc1ccc(S(=O)(=O)NCC(=O)Nc2ccc(C)cc2C)cc1 | 61.9
O=C(CNS(=O)(=O)c1ccccc1[N+](=O)[O-])Nc1cccc(Cl)c1 | 17.5
CC(=O)Nc1ccc(S(=O)(=O)NCC(=O)Nc2ccc(Cl)cc2)cc1 | 37.1
O=C(CNS(=O)(=O)c1cccc([N+](=O)[O-])c1)Nc1cccc(Cl)c1 | 42.1
Cc1ccc(S(=O)(=O)NCC(=O)Nc2cccc(Cl)c2)cc1 | 31.8
CC(=O)Nc1ccc(S(=O)(=O)NCC(=O)Nc2cccc(Cl)c2)cc1 | 52.9
O=C(CNS(=O)(=O)c1ccc([N+](=O)[O-])cc1)Nc1cccc(Cl)c1 | 17
Cc1ccccc1S(=O)(=O)NCC(=O)Nc1ccccc1 | 18.5
O=C(CNS(=O)(=O)c1cccc([N+](=O)[O-])c1)Nc1ccccc1 | 42
O=C(CNS(=O)(=O)c1ccccc1[N+](=O)[O-])Nc1ccccc1 | 14.9
Cc1ccc(NC(=O)CNS(=O)(=O)c2ccc(Cl)cc2)c(C)c1 | 35.9
COc1ccc(S(=O)(=O)NCC(=O)Nc2ccc(C)cc2C)cc1 | 28.4
Cc1ccc(NC(=O)CNS(=O)(=O)c2cccc([N+](=O)[O-])c2)c(C)c1 | 41
Cc1ccc(NC(=O)CNS(=O)(=O)c2ccc([N+](=O)[O-])cc2)c(C)c1 | 9.49
O=C(CNS(=O)(=O)c1ccc(Cl)cc1)Nc1cccc(Cl)c1 | 48.6
COc1ccc(S(=O)(=O)NCC(=O)Nc2cccc(Cl)c2)cc1 | 38.3
O=C(CNS(=O)(=O)c1ccc([N+](=O)[O-])cc1)Nc1ccccc1 | 5.03
Cc1ccc(NC(=O)CNS(=O)(=O)c2ccccc2[N+](=O)[O-])c(C)c1 | 21.6

Target: T1, Beta-secretase 1
Assay: Inhibition of human BACE1 expressed in recombinant baculovirus-infected insect cells using rhodamine conjugated APP-based EVNLDAEFK as substrate after 60 mins by FRET analysis
Procedure, shortened: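 FRET cleavage assay from a commercial BACE-1 kit, following supplier protocol. It used 3X BACE-1 enzyme (1U/ml) in 50mM sodium acetate buffer, pH 4.5. Test compounds were prepared as 10mM DMSO stocks and diluted with buffer. After 60 min incubation, fluorescence was read at 545 nm excitation.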

Compound | IC50 [µM]
CC(=O)Nc1ccc(S(=O)(=O)NCC(=O)Nc2ccc(C)cc2C)cc1 | 7.9
